Experimental findings from ChEMBL document CHEMBL1138317, “Antibacterial oxazolidinones possessing a novel C-5 side chain. (5R)-trans-3-[3-Fluoro-4- (1-oxotetrahydrothiopyran-4-yl)phenyl]-2- oxooxazolidine-5-carboxylic acid amide (PF-00422602), a new lead compound” (J Med Chem, 2007) are described below.

In one assay the test system is Escherichia coli. Briefly: Inhibition of protein synthesis in Escherichia coli by cell-free transcription-translation assay. Format: functional. The method, boiled down: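 E. coli cell-free coupled transcription/translation run in microtiter format with a luciferase reporter; luminescence was the read-out for protein synthesis.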
The test system of a further assay is Streptococcus pneumoniae. Briefly: Antibacterial activity against levofloxacin-penicillin-resistant Streptococcus pneumoniae SV1 SP3 by microbroth technology. Type of assay: functional. An outline of the steps: (§1)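 Drug-resistant panel strains (levofloxacin/oxacillin-resistant S. aureus, levofloxacin/penicillin-resistant S. pneumoniae, vancomycin-resistant E. faecalis and E. faecium). Broth microdilution MIC in µg/mL; value reported as MIC90 across the strains of each resistant group.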
In general terms: Dilution methods test growth across graded concentrations, often in twofold steps.

Assay [1] concerns the target T1, Amine oxidase [flavin-containing] A (Homo sapiens, UniProt P21397).
T1 sequence (P21397 whole entry): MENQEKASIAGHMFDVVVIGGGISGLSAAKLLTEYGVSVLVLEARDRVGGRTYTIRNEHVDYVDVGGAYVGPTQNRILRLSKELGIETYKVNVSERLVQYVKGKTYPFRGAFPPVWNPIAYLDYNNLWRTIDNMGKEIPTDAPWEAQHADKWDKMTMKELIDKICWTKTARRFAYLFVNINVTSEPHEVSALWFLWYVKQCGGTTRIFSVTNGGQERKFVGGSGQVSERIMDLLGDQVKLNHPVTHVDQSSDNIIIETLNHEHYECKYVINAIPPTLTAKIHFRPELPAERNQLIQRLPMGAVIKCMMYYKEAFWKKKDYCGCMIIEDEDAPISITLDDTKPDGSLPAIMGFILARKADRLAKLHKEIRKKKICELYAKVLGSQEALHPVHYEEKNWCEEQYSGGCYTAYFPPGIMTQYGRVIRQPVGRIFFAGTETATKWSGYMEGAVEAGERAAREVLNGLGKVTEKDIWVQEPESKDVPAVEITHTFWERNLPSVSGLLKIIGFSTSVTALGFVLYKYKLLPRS
Briefly: Inhibition of human recombinant MAOA.

In a further assay the test system is Enterococcus faecalis. Briefly: Antibacterial activity against vancomycin-resistant Enterococcus faecalis MGH2 EF1 by microbroth technology. Type of assay: functional. The method, boiled down: as §1
In a further assay the test system is Haemophilus influenzae. Briefly: Antibacterial activity against Haemophilus influenzae by micro-broth technology. Format: functional. An outline of the steps:
(§2)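 MIC determined by broth microdilution, reported in µg/mL.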

The subject of the next assay is Moraxella catarrhalis. Briefly: Antibacterial activity against Moraxella catarrhalis by microbroth technology. Format: functional. The method, boiled down:
as §2

Another assay concerns Enterococcus faecium. Briefly: Antibacterial activity against vancomycin-resistant Enterococcus faecium by micro-broth technology. Format: functional. An outline of the steps: as §1
The test system of assay [2] is Staphylococcus aureus. Briefly: Antibacterial activity against levofloxacin-oxacillin-resistant Staphylococcus aureus UC76 SA1 by micro-broth technology. Type of assay: functional. The method, boiled down:
as §1

Assay [3] deals with Staphylococcus aureus. Briefly: Antibacterial activity against Staphylococcus aureus UC76 in po dosed CD1 mouse systemic infection model assessed as mortality after 7 days. Type of assay: functional.

Converted amounts (≈) assume the structure as drawn.

In the case of `NC(=O)[C@H]1CN(c2cc(F)c(N3CCOCC3)c(F)c2)C(=O)O1`, the values for the IC50 (in the assay with Escherichia coli; in [1]) were 17 µM and 63 µM, respectively. The MIC90 against Streptococcus pneumoniae came to 4 mg/L (≈ 12.2 µM); against Enterococcus faecalis, 8 mg/L (≈ 24.4 µM); against Enterococcus faecium it was 8 mg/L (≈ 24.4 µM); in the assay with Staphylococcus aureus [2] it was 4 mg/L (≈ 12.2 µM). Moreover, the MIC against Haemophilus influenzae and against Moraxella catarrhalis was greater than 8 mg/L throughout. Besides, in the assay on Staphylococcus aureus [3], the PD50 came out at 6.7 mg/kg.

Broadly, the IC50 is the concentration that inhibits the measured activity by half. A word on the MIC90: it is an inhibitory concentration at the 90% level, which refers to growth in some studies and to a panel of isolates in others. Read a low MIC90 as higher susceptibility.
